From PMC7032090 (Asian Journal of Pharmaceutical Sciences, 2019) come the findings set out here.

Data set [1] has as its system Caco-2 cells. Briefly: In vitro cytotoxicity. The format is cell-based. To be noted: for IC50: Homo sapiens, Caco-2, 48 h, read-out: IC50 Caco-2; for IC50 in Caco-2 cells, fold greater than 5-FU: MTT, 48 h. The gist of the method: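 Caco-2 cells seeded at 5 × 10^3 per well and grown 24 h. Cells were exposed to a concentration gradient of test compound for 48 h. Medium was replaced with 20% MTT medium for 4 h at 37 °C, then formazan was dissolved in DMSO for 15 min. Absorbance was read at 490 nm and IC50 calculated.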

The nature of the next data set: In vivo pharmacokinetics. Also noted: species or system Sprague-Dawley rats. As to conditions: 8 mg/kg. In a few lines:
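Male Sprague-Dawley rats (200–220 g), 5 per group. Oral dosing was 20 mg/kg 5-FU equivalent; one group received 5-FU iv at 8 mg/kg for absolute bioavailability. Plasma was collected at set times. Samples were precipitated with methanol plus internal standard, dried under nitrogen at 37 °C and reconstituted in methanol:water 15:85. Prodrug and 5-FU were measured together by UPLC-MS/MS (C18, water/acetonitrile gradient, MRM).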

The test system of another data set is Kunming mice. Briefly: In vivo safety evaluation. As to conditions: 40 mg/kg intragastrically, 7 d continuous. The gist of the method:
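Male Kunming mice (18–22 g), nine in 3 groups, received PBS, 5-FU or test compound intragastrically at 40 mg/kg for 7 consecutive days. Duodenum, jejunum, ileum and colon (plus major organs) were fixed in 10% formalin, then embedded, dewaxed, stained and examined microscopically.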

Data set [2] can be described thus: Enzymatic stability in rat hepatic homogenates. In kind it is in vitro ADME. To be noted: Sprague-Dawley, liver homogenate. In a few lines:
(§1)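 Matrices from Sprague-Dawley rats: plasma from orbital blood stored at −80 °C, and liver or intestine washed in saline, homogenised on ice at 1:3 tissue:saline, with cold-centrifuged supernatant used. Test compound at 80 µg/ml, shaken at 37 °C, sampled 0–48 h. Samples were quenched with methanol (1:3), vortexed 2 min and centrifuged 13 000 rpm for 10 min. Supernatant was analysed by HPLC.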

A short description of data set [3]: Enzymatic stability in rat plasma. In kind it is in vitro ADME. As to conditions: Sprague-Dawley. The gist of the method:
as §1

Another data set relates to Caco-2 monolayer. Briefly: Caco-2 cell permeability. The format is in vitro ADME. As to conditions: AP → BL transport. The gist of the method: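 Caco-2 cells seeded on Transwell inserts at 1 × 10^4 per well. After the first week, medium contained butyric acid up to 21 d, and monolayers with TEER above 300 Ω cm2 were used. Monolayers were washed with 37 °C HBSS and equilibrated for 30 min. Drug was added apically with HBSS basolaterally. BL was sampled with replacement at 5–120 min, with or without inhibitor (2.5 mM). Samples were analysed by UPLC-MS/MS and Papp calculated.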
On the technique in general: Caco-2 cells form a polarised layer with tight junctions and transporters.

Data set [4] relates to Caco-2 cells. In words: Caco-2 cell uptake study. In kind it is cell-based. As to conditions: for Uptake in untreated cells (without butyric acid induction): cells without induction vs butyric acid-treated; for Caco-2 uptake, fold higher than 5-FU: drug concentration 1 mM, uptake time 10 min, butyric acid-induced cells. The gist of the method:
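Caco-2 cells seeded in 24-well plates at 1 × 10^4 per well and grown 15 d. Medium was switched to butyric acid-containing medium on day 7 to induce MCT1. Uptake ran at 37 °C at set times and concentrations, with or without inhibitor at 2.5 mM. Cells were washed three times with cold PBS, collected in water and sonicated. Drug was measured by UPLC-MS/MS and normalised to BCA protein.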

A short description of data set [5]: In situ single-pass intestinal perfusion study. In kind it is in vivo, Sprague-Dawley (SD) rats. To be noted: for absorption rate constant (Ka), fold higher than 5-FU / apparent permeability coefficient (Papp), fold higher than 5-FU: colon, 0.5 mM, rat. The gist of the method: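 Sprague-Dawley rats (220–240 g) were anaesthetised with 20% urethane, and ileum and colon segments were cannulated. Segments were pre-perfused with blank MES buffer for 20 min, then with test compound at 0.5 mM in MES buffer. Inlet and outlet perfusate were collected and weighed at set times. Samples were methanol-precipitated (1:3) and analysed by HPLC. Ka and Papp were derived from concentrations, volumes, segment radius and length, and flow rate.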

Data set [6] in a line: Chemical stability in different pH hydrochloride and phosphate buffers at 37 °C. In kind it is physicochemical. To be noted: for half-life at 80 µg/ml: hydrochloride or phosphate buffer (PBS); for T1/2: pH 6.8, 37 °C, 80 µg/ml. In a few lines:
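Test compound at 80 µg/ml in pH 1.2, 6.8 or 7.4 solution, shaken at 37 °C. Samples were taken at 0, 0.083, 0.25, 0.5, 1, 2, 4, 8, 12, 24 and 48 h. Each sample was centrifuged at 13 000 rpm for 10 min and quantified by HPLC.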

Data set [7] can be described thus: Enzymatic stability in rat intestinal homogenates. The format is in vitro ADME. To be noted: Sprague-Dawley, intestinal homogenate. The gist of the method:
as §1

Where [8] appears, read: male, Sprague-Dawley, rat, plasma, iv.

Turning to `O=c1[nH]cc(F)c(=O)[nH]1` [5-FU, 5-Fluorouracil], in the data set with Caco-2 cells [1], the IC50 (commonly the concentration that inhibits the measured activity by half) amounted to 77.8 ± 1.11 µM. For the same compound, the Fabs in the data set “In vivo pharmacokinetics” (i.v., rat (reference)) is on record as 100%. Further, in the data set “In vivo pharmacokinetics” (setting [8]), the Cmax – broadly, the maximum level reached in the sampled fluid or tissue – was found to be 11200 ng/mL; the Tmax (in general, the time at which the peak concentration occurs) is 4.8 min; the half-life (as a rule, the time in which the quantity being followed falls by half) is 0.29 ± 0.06 h. In the data set with Kunming mice, the “Intestinal histology (duodenum, jejunum, ileum, colon; H&E)” value was “inflammatory cell infiltration occurred in the duodenum, jejunum and ileum tissues”; the “Systemic histology (heart, liver, spleen, lung, kidney; H&E)” value is recorded as “the liver cells were wrinkled, the nuclei were pyknotic”.

As to `O=C(O)CCCCC(=O)OCn1cc(F)c(=O)[nH]c1=O` [HDA-5-FU, Hexanedioic acid mono-(5-fluoro-2,4-dioxo-3,4-dihydro-2H-pyrimidin-1-ylmethyl) ester], the half-life at 80 µg/ml in data set [2] was 9.7 ± 3 h; in [3] it was 19.7 ± 5.1 h; in [6] (pH 1.2), 38.3 ± 0.1 h; in data set [6] (pH 7.4), 143 ± 36.8 h; in data set [7], 3.4 ± 0.2 h. Moreover, the IC50 in the data set with Caco-2 cells [1] stood at 500.8 ± 1.32 µM. The “IC50 in Caco-2 cells, fold greater than 5-FU” value in the data set with Caco-2 cells [1] amounted to 6.4 fold. For the same compound, the “membrane permeability AP → BL, fold greater than 5-FU” value in the data set with Caco-2 monolayer was 8.5 fold. Moreover, the “Uptake in untreated cells (without butyric acid induction)” value in the data set on Caco-2 cells [4] was “significantly decreased”. Moreover, in the data set on Caco-2 cells [4], the “Caco-2 uptake, fold higher than 5-FU” value is reported as 2.2 fold. For the same compound, in data set [5], the “absorption rate constant (Ka), fold higher than 5-FU” value is on record as 1.1 fold. Further, the “apparent permeability coefficient (Papp), fold higher than 5-FU” value in data set [5] stood at 1.1 fold. Further, the “Ka and Papp values on co-incubating with quercetin (MCT1 inhibitor)” value in data set [5] (in situ perfusion with quercetin) is given as “significantly decreased”. Besides, the T1/2 entry in data set [6] is reported as “No hydrolysis”.

As for `O=C(O)CCCCCCC(=O)OCn1cc(F)c(=O)[nH]c1=O` [OA-5-FU, octanedioic acid mono-(5-fluoro-2,4-dioxo-3,4-dihydro-2H-pyrimidin-1-ylmethyl) ester], the half-life at 80 µg/ml in [2] is less than 0.25 h; in [3] it was 15.3 ± 1.1 h; in data set [6] (pH 1.2), 36.8 ± 2.3 h; in [6] (pH 7.4), 152 ± 13.1 h; in [7], 1.2 ± 0.1 h. The IC50 with Caco-2 cells [1] is 317.7 ± 1.1 µM. In addition, the “IC50 in Caco-2 cells, fold greater than 5-FU” value in the data set on Caco-2 cells [1] is 4.1 fold. For the same compound, the “membrane permeability AP → BL, fold greater than 5-FU” value with Caco-2 monolayer came out at 13.1 fold. For the same compound, the “Uptake in untreated cells (without butyric acid induction)” value in the data set on Caco-2 cells [4] was “significantly decreased”. Further, the “Caco-2 uptake, fold higher than 5-FU” value in the data set with Caco-2 cells [4] amounted to 5.5 fold. Besides, the “absorption rate constant (Ka), fold higher than 5-FU” value in data set [5] was 3.8 fold. Further, in data set [5], the “apparent permeability coefficient (Papp), fold higher than 5-FU” value stood at 3.3 fold. For the same compound, the T1/2 entry in data set [6] is “No hydrolysis”. For the same compound, the “Intestinal histology (duodenum, jejunum, ileum, colon; H&E)” value in the data set with Kunming mice was “No significant toxicity”.
